{"source": "ChEMBL document CHEMBL4028863", "about": "“Exploring Heme and Hemoglobin Binding Regions of Plasmodium Heme Detoxification Protein for New Antimalarial Discovery” (J Med Chem, 2017)", "key": {"[1]": {"tested_on": "Plasmodium falciparum", "assay": "Growth inhibition of late ring stage Plasmodium falciparum 3D7 infected in RBC after 60 hrs by e thidium bromidestaining based flow cytometric analysis", "assay_type": "functional", "procedure,_shortened": "(§1)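 P. falciparum 3D7 cultures synchronized with 5% sorbitol; assay set at late ring stage, 2% hematocrit, 1% parasitemia. Compounds added at 50 and 100 μM (screen) or 5−100 μM (dose series). Parasitemia read by flow cytometry after 60 h (methods: 48 h into next cycle): ethidium bromide 10 μg/mL, 20 min, 37 °C; FL2-positive fraction of 100000 cells, uninfected RBCs as control. Triplicates.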"}, "[2]": {"tested_on": "Plasmodium falciparum", "assay": "Antiparasitic activity against late ring stage Plasmodium falciparum 3D7 infected in RBC at 50 to 100 uM after 60 hrs by ethidium bromide staining based flow cytometric analysis", "assay_type": "functional", "procedure,_shortened": "as §1"}, "[3]": {"assay": "Stability of the compound under freezing condition", "assay_type": "physicochemical"}, "[4]": {"tested_on": "Heme", "assay": "Binding affinity to heme (unknown origin) at 20 uM by SORET assay", "procedure,_shortened": "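Soret titration: 20 μM peptide in 100 mM sodium acetate pH 5.2; heme added in 3 μM increments. Spectrum recorded after each addition; change in absorbance at 400 nm plotted against heme concentration. Alanine-substituted peptide served as control.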"}, "[5]": {"assay": "Inhibition of wild type Plasmodium falciparum HDP binding to hemoglobin at 0.5 to 100 uM preincubated for 30 min followed by HDP addition measured after 1 hr by ELISA", "procedure,_shortened": "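ELISA competition: 400 ng hemoglobin preincubated with varying peptide concentrations for 30 min at 37 °C, then added to wells coated overnight at 4 °C with 200 ng recombinant PfHDP and blocked with 3% BSA. Detection with anti-Hb (1:500), then HRP anti-rabbit (1:5000) for 1 h, OPD substrate, absorbance 490 nm. Control peptide included.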"}, "[6]": {"tested_on": "Heme", "assay": "Binding affinity to heme (unknown origin) assessed as reduction in heme to hemozoin conversion by Plasmodium falciparum HDP", "procedure,_shortened": "(§2)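 Heme-to-hemozoin conversion: heme (10 mM DMSO stock) at 300 μM with 0.5 μM recombinant PfHDP in 500 mM sodium acetate pH 5.2, 4 h at 37 °C. Stopped with SDS. Pellet washed in 2.5% SDS and in 50 mM bicarbonate pH 9.1 to strip free heme. Hemozoin dissolved in 0.1N NaOH/2.5% SDS, read at 405 nm. Triplicates.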"}, "[7]": {"tested_on": "Heme", "assay": "Binding affinity to heme (unknown origin) assessed as reduction in heme to hemozoin conversion by Plasmodium falciparum HDP at 100 uM relative to control", "parameters": "scale not given: the % may be the effect or the level left", "procedure,_shortened": "as §2"}, "[8]": {"molecular_target": "T1, Heme ligase (Plasmodium falciparum (isolate 3D7), UniProt Q8IL04)", "T1 sequence (Q8IL04 whole entry)": "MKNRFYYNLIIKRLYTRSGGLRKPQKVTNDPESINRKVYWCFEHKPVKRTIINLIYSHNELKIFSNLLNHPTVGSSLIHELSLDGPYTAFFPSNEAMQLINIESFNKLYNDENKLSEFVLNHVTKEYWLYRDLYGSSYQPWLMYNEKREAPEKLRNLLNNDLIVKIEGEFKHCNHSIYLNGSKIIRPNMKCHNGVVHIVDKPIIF", "assay": "Binding affinity to Plasmodium falciparum 3D7 HDP assessed as equilibrium dissociation constant by SPR assay", "procedure,_shortened": "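Recombinant Pf HDP immobilised (>9500 RU) on a CM5 chip from 10 mM sodium acetate pH 4.0, then ethanolamine-blocked. Ligand was diluted from a 10 mM DMSO stock to 200 μM (2% DMSO), and a concentration series was made in PBS pH 7.4 running buffer with 2% DMSO and 0.05% P20. Eight-point DMSO solvent correction, glycine pH 2.5 regeneration, 25 °C, kinetic fit.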"}, "[9]": {"molecular_target": "T2, Heme ligase (Plasmodium falciparum (isolate 3D7)) (UniProt Q8IL04)", "T2 sequence (whole entry)": "T1 sequence (Q8IL04 whole entry)"}, "[10]": {"molecular_target": "T2, Heme ligase (Plasmodium falciparum (isolate 3D7))", "conditions": "Plasmodium falciparum 3D7; 50 uM"}, "[11]": {"tested_on": "Plasmodium falciparum", "assay": "Antiplasmodial activity against late trophozoite stage of Plasmodium falciparum 3D7 infected in RBC assessed as gross deformaties in food vacuole at 50 to 100 uM after 12 hrs by giemsa staining based microscopic analysis", "assay_type": "functional", "procedure,_shortened": "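Sorbitol-synchronized 3D7 late-ring cultures at 2% hematocrit and 1% parasitemia were given peptide at 50−100 μM. After 12 h, at the late trophozoite stage, Giemsa-stained smears were examined by microscopy for food vacuole morphology.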"}}, "note": "Activity calls are given as the source filed them. The rule behind the calls is not given here.", "data": [{"compound": "Cc1ccc(Oc2ncccc2NC(=O)c2ccc3c(c2)OCCCO3)c2c1CCC2", "values": [{"measurement": "growth inhibition (GI)", "setting": "[1]", "result": "Dose-dependent effect"}, {"measurement": "Activity", "setting": "[2]", "result": "Active"}, {"measurement": "Stability", "setting": "[3]", "result": "Unstable"}]}, {"compound": "H-GEFKAAAASIYLNG-OH", "values": [{"measurement": "Activity", "setting": "[4]", "result": "Active"}]}, {"compound": "H-LHRKNFLELGNENIDKL-OH", "values": [{"measurement": "inhibition", "setting": "[5]", "result": "inactive"}]}, {"compound": "O=C(c1cccs1)c1nn(-c2ccccc2)c2nc(=O)cc(-c3ccccc3)n12", "values": [{"measurement": "growth inhibition (GI)", "setting": "[1]", "result": "Dose-dependent effect"}, {"measurement": "Activity", "setting": "[2]", "result": "Active"}, {"measurement": "Stability", "setting": "[3]", "result": "Unstable"}]}, {"compound": "H-MKCHNGVVHIVD-OH", "values": [{"measurement": "Activity", "setting": "[4]", "result": "Active"}, {"measurement": "Activity", "setting": "[6]", "result": "Dose-dependent effect"}, {"measurement": "Activity", "setting": "[7]", "result": "> 75", "unit": "%"}]}, {"compound": "N#Cc1cc(Cc2ccc3c(ccc4ccccc43)c2C#N)cc2c1ccc1ccccc12", "values": [{"measurement": "Activity", "setting": "[2]", "result": "Active"}]}, {"compound": "C(=C1/c2ccccc2-c2c1ccc1ccccc21)/c1cc2c3c(cccc3c1)-c1ccccc1-2", "values": [{"measurement": "Activity", "setting": "[2]", "result": "Active"}]}, {"compound": "O=C(NNC(=O)C1c2ccccc2Oc2ccccc21)c1cccc(C(F)(F)F)c1", "values": [{"measurement": "growth inhibition (GI)", "setting": "[1]", "result": "Dose-dependent effect"}, {"measurement": "Activity", "setting": "[2]", "result": "Active"}, {"measurement": "Stability", "setting": "[3]", "result": "Unstable"}]}, {"compound": "H-GEFKHCNHSIYLNG-OH", "values": [{"measurement": "Activity", "setting": "[4]", "result": "Active"}, {"measurement": "Activity", "setting": "[6]", "result": "Dose-dependent effect"}, {"measurement": "Activity", "setting": "[7]", "result": "> 75", "unit": "%"}]}, {"compound": "FC(F)(F)c1cccc(N2CCN(C3=Cc4ccccc4CC3)CC2)c1", "values": [{"measurement": "growth inhibition (GI)", "setting": "[1]", "result": "Dose-dependent effect"}, {"measurement": "IC50", "setting": "[1]; 3D7, 60 h", "result": 59.6, "unit": "µM"}, {"measurement": "Kd", "setting": "[8]", "result": 2.96, "unit": "µM"}, {"measurement": "Activity", "setting": "[2]", "result": "Active"}, {"measurement": "Ka", "setting": "[9]", "result": 3.37, "unit": "×10⁵ /M"}, {"measurement": "inhibition", "setting": "[10]", "result": 31, "unit": "%"}, {"measurement": "Stability", "setting": "[3]", "result": "Stable"}]}, {"compound": "COc1ccc(Oc2ccc(C(F)(F)F)cc2NS(=O)(=O)c2cccc3nonc23)cc1", "values": [{"measurement": "Activity", "setting": "[2]", "result": "Active"}]}, {"compound": "NS(=O)(=O)c1cccc(-c2ccc(C3Nc4ccccc4-c4nc5ccccc5n43)o2)c1", "note": "(centres undefined)", "values": [{"measurement": "Activity", "setting": "[2]", "result": "Active"}]}, {"compound": "H-LRNLLNNDLIVKIEGEFKH-OH", "values": [{"measurement": "inhibition", "setting": "[5]", "result": "Active"}, {"measurement": "Activity", "setting": "[11]", "result": "Active"}]}, {"compound": "O=c1oc2ccccc2c2c1C(c1cccc([N+](=O)[O-])c1)c1c(c3ccccc3oc1=O)O2", "values": [{"measurement": "Activity", "setting": "[2]", "result": "Active"}]}, {"compound": "O=C(CCn1c(=O)oc2ccccc21)Nc1cc(C(F)(F)F)cc(C(F)(F)F)c1", "values": [{"measurement": "Activity", "setting": "[2]", "result": "Active"}]}, {"compound": "Cc1ccc(-n2nnnc2SCc2nc(-c3cccc([N+](=O)[O-])c3)no2)c(C)c1", "values": [{"measurement": "growth inhibition (GI)", "setting": "[1]", "result": "Dose-dependent effect"}, {"measurement": "Activity", "setting": "[2]", "result": "Active"}, {"measurement": "Stability", "setting": "[3]", "result": "Unstable"}]}, {"compound": "O=[N+]([O-])c1ccc(N/N=C2/C(=C/c3cccc4ccccc34)CCc3ccccc32)c([N+](=O)[O-])c1", "values": [{"measurement": "growth inhibition (GI)", "setting": "[1]", "result": "Dose-dependent effect"}, {"measurement": "Activity", "setting": "[2]", "result": "Active"}, {"measurement": "Stability", "setting": "[3]", "result": "Unstable"}]}, {"compound": "Cc1cc(=O)oc2cc(NS(=O)(=O)c3cccc4nonc34)ccc12", "values": [{"measurement": "Activity", "setting": "[2]", "result": "Active"}]}]}
